A word on the viability: it is a read-out of living cells in per cent, often relative to untreated cells. A word on the inhibition: it is the change of the read-out against control, counted positive when it falls.

Molecules are shown by their SMILES. The source made the active and inactive calls. Cut-off read from the data, not from the text of the source, unless noted: active = inhibition above about 30%; inactive = the rest.

The text below walks through data of PubChem BioAssay.

Test [1] in a line: Her2 expression decrease, cell viability multiplex – SKBR3 breast tumor cells, AlphaScreen, ATP viability, primary screen (AID 461;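 active = Her2 level under about 52% in both replicate screens, with viability over 70% of control, limit read from the data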;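 for Her2 level: lower value means less Her2 protein in the cells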;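 for viability: percent of carrier control wells set as 100% viability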). Conditions: SKBR3 Her2 protein level, 18-24 h, measured here: SKBR3 viability, ATP luminescence, at 10 µM.
For test [2], the target named is Receptor tyrosine-protein kinase erbB-2 (Homo sapiens) (UniProt P04626). The description is as above. Conditions: 18-24 h, at 10 µM, stronger effect = lower value.
Sequence of Receptor tyrosine-protein kinase erbB-2 (Homo sapiens) (P04626 whole entry, looked up): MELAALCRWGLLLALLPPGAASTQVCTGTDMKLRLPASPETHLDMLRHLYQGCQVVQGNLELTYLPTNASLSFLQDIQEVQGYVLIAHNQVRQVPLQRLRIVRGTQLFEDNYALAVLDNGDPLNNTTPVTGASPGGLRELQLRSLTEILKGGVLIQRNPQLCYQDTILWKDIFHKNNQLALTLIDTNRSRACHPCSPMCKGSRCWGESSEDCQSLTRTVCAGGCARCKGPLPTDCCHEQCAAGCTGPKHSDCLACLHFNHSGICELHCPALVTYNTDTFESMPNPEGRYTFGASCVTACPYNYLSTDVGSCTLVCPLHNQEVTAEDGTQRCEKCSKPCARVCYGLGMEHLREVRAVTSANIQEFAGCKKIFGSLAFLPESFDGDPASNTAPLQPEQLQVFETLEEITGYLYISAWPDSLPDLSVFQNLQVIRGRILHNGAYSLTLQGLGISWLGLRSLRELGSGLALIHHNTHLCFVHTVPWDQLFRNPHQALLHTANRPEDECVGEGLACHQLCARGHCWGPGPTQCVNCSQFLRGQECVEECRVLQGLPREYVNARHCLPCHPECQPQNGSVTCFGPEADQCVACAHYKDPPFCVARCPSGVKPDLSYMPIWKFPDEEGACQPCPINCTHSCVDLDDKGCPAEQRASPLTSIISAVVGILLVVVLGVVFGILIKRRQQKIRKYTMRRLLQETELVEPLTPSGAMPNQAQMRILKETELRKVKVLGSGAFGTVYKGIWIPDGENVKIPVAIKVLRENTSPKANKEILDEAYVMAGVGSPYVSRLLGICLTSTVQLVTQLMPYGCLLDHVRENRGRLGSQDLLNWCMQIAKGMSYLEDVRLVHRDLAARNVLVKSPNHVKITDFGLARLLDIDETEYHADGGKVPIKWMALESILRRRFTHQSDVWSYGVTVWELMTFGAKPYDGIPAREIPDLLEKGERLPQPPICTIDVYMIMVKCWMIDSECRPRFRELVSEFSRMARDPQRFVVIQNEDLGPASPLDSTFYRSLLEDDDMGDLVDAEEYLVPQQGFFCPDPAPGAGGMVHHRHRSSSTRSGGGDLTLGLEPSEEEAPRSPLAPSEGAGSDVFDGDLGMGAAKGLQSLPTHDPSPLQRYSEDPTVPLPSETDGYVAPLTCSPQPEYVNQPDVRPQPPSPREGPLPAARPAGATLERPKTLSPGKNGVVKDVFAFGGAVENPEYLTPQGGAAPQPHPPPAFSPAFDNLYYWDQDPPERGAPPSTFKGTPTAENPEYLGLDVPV
A short description of test [3]: reduced viability of SK-BR-3 breast cancer cells – cell-based, 24 h, human, pilot screen (AID 572;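 active = viability at or below 10% of carrier control in both of two separate runs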;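 note: compound exposure lasted between 18 and 24 h rather than exactly 24 h; 100% = carrier-treated control wells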). The conditions noted are these: SK-BR-3 viability, CellTiter-Glo luminescence, at 10 µM, stronger effect = lower value.
Test [4] in a line: HUVEC growth inhibition – cell-based, human, primary screen (AID 575;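 active = viability at or below 30% in both replicate assays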;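 note: 100% = median of untreated cell wells with 0.1% DMSO on each plate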). Conditions: HUVEC proliferation, CellTiter-Glo luminescence, 72 h; at 10 µM; stronger effect = lower value. In short, it runs like this:
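Timing: 72 h treatment at 37 °C; material: HUVEC primary cells; technique: CellTiter-Glo luminescence measuring cellular ATP; controls: vehicle and MePR control wells; measure: percent of median DMSO-control luminescence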
(In general: Cellular ATP, detected with luciferase, serves as a proxy for viable cell number.)

A short description of test [5]: H69AR cell proliferation blockers – human, duplicate replicates, primary screen (AID 580;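 active = viability at or under a set limit in both replicates, limit being median viability minus 3 SD, cut at about 48% in these data, passing the limit was not always enough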;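 note: 100% = mean luminescence of untreated wells and 0% = no signal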). The conditions noted are these: H69AR lung tumor cells viability, ATP luminescence, 72 h; at 10 µM; stronger effect = lower value.
Test [6] in a line: MRP1 drug-resistance reversers in H69AR cells – cell-based, doxorubicin co-treatment, pilot screen (AID 601;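 active = viability loss from added drug above about 55%, and viability with drug at most 40%, in both replicates, limit read from the data, passing the limit was not always enough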). Conditions: CellTiter-Glo, 72 h, at 10 µM; for differential viability (reversal): stronger effect = higher value.
The nature of test [7]: yeast transport mutant growth inhibition pilot in 384-well plates, post-Golgi transport modulator project (AID 636; in the data active = inhibition above about 31%). Conditions: absorbance 615 nm, about 18 h, stronger effect = higher value.
Test [8] in a line: growth suppression of yeast trafficking mutant, preliminary HTS, modulators of trafficking downstream of Golgi apparatus project, 1536-format plate, OD 615 nm (AID 637). The conditions noted are these: yeast transport mutant growth, absorbance 615 nm, 18 h; stronger effect = higher value.
The mark [9] stands for this setting: H69AR cells + 2 uM doxorubicin, measured here: viability with 2 uM doxorubicin, stronger effect = lower value.
Where [10] appears, read: H69AR cells, compound alone cytotoxicity.

Consider `CN(C1CCS(=O)(=O)C1)S(=O)C12CC3CC(CC(C3)C1)C2` (stereo not given), for which the viability in test [1] is 83%; in test [3], 83% (inactive); in test [4], 92.8% (inactive); in test [5] it was 99.9% (inactive); in test [6] (setting [9]) it was 96.3%; in test [6] (setting [10]), 99.9%. In addition, the Her2 level in test [2] was 95.5% (inactive). In test [6] (H69AR cells + 2 uM doxorubicin), the differential viability (reversal) was 3.66% (inactive). In addition, the inhibition was -5.75% (inactive) in test [7] and -5.08% (inactive) in test [8].

As to `CCOC(=O)C1=C(c2ccccc2)Nc2nc(C)nn2C1c1cccc(OC)c1OC` (stereo not given), the viability in test [1] is 111%; in test [3] it was 111% (inactive); in test [4], 90.6% (inactive); in test [5], 90.2% (inactive); in test [6] (setting [9]), 53.4%; in test [6] (setting [10]), 90.2%. In test [2], the Her2 level is 130% (inactive). Further, the differential viability (reversal) in test [6] (H69AR cells + 2 uM doxorubicin) is 36.8% (inactive). Moreover, the inhibition in test [7] is -2.24% (inactive); in test [8], -0.66% (inactive).

With `NS(=O)(=O)c1ccc(NCc2c(F)cccc2Cl)cc1`, the viability in test [1] was 100%; in test [3], 100% (inactive); in test [4], 102% (inactive); in test [5] it was 82.9% (inactive); in test [6] (setting [9]), 76.5%; in test [6] (setting [10]), 82.9%. Besides, the Her2 level in test [2] is 95.5% (inactive). Moreover, in test [6] (H69AR cells + 2 uM doxorubicin), the differential viability (reversal) was 6.38% (inactive). Besides, the values for the inhibition in test [7] and in test [8] were -3.82% (inactive) and 7.54% (inactive), respectively.

Take `CCn1c(=O)n(CC(=O)NCc2ccccc2OC)c(=O)c2ccccc21`: the viability in test [1] was 95%; in test [3], 95% (inactive); in test [4] it was 87.5% (inactive); in test [5], 101% (inactive); in test [6] (setting [9]), 97.4%; in test [6] (setting [10]), 101%. Further, in test [2], the Her2 level was 84% (inactive). The differential viability (reversal) in test [6] (H69AR cells + 2 uM doxorubicin) was 3.65% (inactive). Moreover, the inhibition in test [7] was 0.92% (inactive); in test [8] it was -3.06% (inactive).

`COCCN(CCOC)S(=O)(=O)c1ccc(C(=O)Nc2nnc(C3CC3)o2)cc1`: the viability in test [1] was 75%; in test [3], 75% (inactive); in test [4], 80.5% (inactive); in test [5] it was 82.7% (inactive); in test [6] (setting [9]), 84.2%; in test [6] (setting [10]) it was 82.7%. In addition, the Her2 level in test [2] was 86% (inactive). In test [6] (H69AR cells + 2 uM doxorubicin), the differential viability (reversal) was -1.53% (inactive). For the same compound, the figures for the inhibition in test [7] and in test [8] were -3.65% (inactive) and 1.48% (inactive), respectively.

As for `Cc1ccc(CNC(=O)COC(=O)c2c(C)noc2C)cc1`, the viability in test [1] was 99%; in test [3] it was 99% (inactive); in test [4] it was 97.4% (inactive); in test [5] it was 92.8% (inactive); in test [6] (setting [9]), 85.6%; in test [6] (setting [10]), 92.8%. For the same compound, the Her2 level in test [2] was 121% (inactive). Further, the differential viability (reversal) in test [6] (H69AR cells + 2 uM doxorubicin) was 7.25% (inactive). In addition, the inhibition in test [7] was -4.03% (inactive); in test [8], -14.2% (inactive).

In the case of `CCN(c1ccc(OC)cc1)S(=O)(=O)c1ccc2c(c1)CCN2C(=O)CCC(=O)O`, the viability in test [1] was 115%; in test [3] it was 115% (inactive); in test [4], 88.9% (inactive); in test [5], 92.4% (inactive); in test [6] (setting [9]), 90%; in test [6] (setting [10]), 92.4%. The Her2 level in test [2] is 97.5% (inactive). Moreover, the differential viability (reversal) in test [6] (H69AR cells + 2 uM doxorubicin) is 2.4% (inactive). The inhibition in test [7] is -3.55% (inactive); in test [8], -2.06% (inactive).

As to `CN1CCN(C(c2cccc(C(F)(F)F)c2)c2nnnn2C(C)(C)C)CC1` (stereo not given), the viability in test [1] is 94.5%; in test [3], 94.5% (inactive); in test [4], 102% (inactive); in test [5], 91.5% (inactive); in test [6] (setting [9]), 89.7%; in test [6] (setting [10]) it was 91.5%. The Her2 level in test [2] was 86.5% (inactive). In addition, in test [6] (H69AR cells + 2 uM doxorubicin), the differential viability (reversal) was 1.82% (inactive). The figures for the inhibition in test [7] and in test [8] were -4.8% (inactive) and 0.82% (inactive), respectively.

`CSc1nnc2c3ccccc3n(CCc3ccccc3)c2n1`: the viability is 90% in test [1]; 90% (inactive) in test [3]; 68.6% (inactive) in test [4]; 89.4% (inactive) in test [5]; 86.1% in test [6] (setting [9]); 89.4% in test [6] (setting [10]). In addition, in test [2], the Her2 level is 100% (inactive). Also, the differential viability (reversal) in test [6] (H69AR cells + 2 uM doxorubicin) was 3.33% (inactive). The inhibition in test [7] was -1.35% (inactive); in test [8], 46.2% (active).

Consider `COc1cccc(Cn2c(Oc3ccccc3)nc3c2c(=O)n(C)c(=O)n3C)c1`, for which the viability in test [1] is 100%; in test [3], 100% (inactive); in test [4], 72.7% (inactive); in test [5], 83.8% (inactive); in test [6] (setting [9]), 80.5%; in test [6] (setting [10]) it was 83.8%. Further, the Her2 level in test [2] was 104% (inactive). In addition, the differential viability (reversal) in test [6] (H69AR cells + 2 uM doxorubicin) is 3.32% (inactive). For the same compound, the inhibition in test [7] was -0.13% (inactive); in test [8], 6.07% (inactive).

Take `COC(=O)c1[nH]c2ccc(F)cc2c1NS(=O)(=O)c1ccc(OC)cc1OC`: the viability was 79% in test [1]; 79% (inactive) in test [3]; 88.5% (inactive) in test [4]; 84.4% (inactive) in test [5]; 99.9% in test [6] (setting [9]); 84.4% in test [6] (setting [10]). In addition, the Her2 level in test [2] was 75% (inactive). Besides, the differential viability (reversal) in test [6] (H69AR cells + 2 uM doxorubicin) was -15.5% (inactive). Besides, the inhibition is -6.76% (inactive) in test [7] and 4.92% (inactive) in test [8].

For the compound `Cc1ccc(/C(O)=C2/C(=O)C(=O)N(Cc3ccco3)C2c2cccs2)cc1` (stereo not given), the viability is 103% in test [1]; 103% (inactive) in test [3]; 101% (inactive) in test [4]; 67.6% (inactive) in test [5]; 80.7% in test [6] (setting [9]); 67.6% in test [6] (setting [10]). Besides, in test [2], the Her2 level is 114% (inactive). In addition, in test [6] (H69AR cells + 2 uM doxorubicin), the differential viability (reversal) is -13.1% (inactive). Besides, the inhibition is -5.21% (inactive) in test [7] and -7.78% (inactive) in test [8].

In the case of `COc1ccc(Br)cc1CNC(=O)C1CCCN(S(C)(=O)=O)C1` (stereo not given), the viability in test [1] was 78%; in test [3], 78% (inactive); in test [4], 94.7% (inactive); in test [5] it was 88.4% (inactive); in test [6] (setting [9]), 82.2%; in test [6] (setting [10]), 88.4%. Further, in test [2], the Her2 level is 104% (inactive). For the same compound, in test [6] (H69AR cells + 2 uM doxorubicin), the differential viability (reversal) is 6.26% (inactive). Moreover, the inhibition is 0.9% (inactive) in test [7] and 10.2% (inactive) in test [8].

As for `CCOC(=O)c1c(NC(=O)c2ccn(CC)n2)sc2c1CCCC2`, the viability in test [1] was 88%; in test [3], 88% (inactive); in test [4], 75.5% (inactive); in test [5], 77.2% (inactive); in test [6] (setting [9]), 92.2%; in test [6] (setting [10]) it was 77.2%. Moreover, in test [2], the Her2 level is 70% (inactive). For the same compound, the differential viability (reversal) in test [6] (H69AR cells + 2 uM doxorubicin) was -15% (inactive). Also, the inhibition is -4.74% (inactive) in test [7] and 1.67% (inactive) in test [8].

For `O=C(Nc1ccc(N2CCOCC2)c(F)c1)c1ccncc1`, the viability in test [1] was 97%; in test [3], 97% (inactive); in test [4], 114% (inactive); in test [5], 96.6% (inactive); in test [6] (setting [9]) it was 84.2%; in test [6] (setting [10]), 96.6%. Moreover, the Her2 level in test [2] was 99% (inactive). In addition, the differential viability (reversal) in test [6] (H69AR cells + 2 uM doxorubicin) was 12.5% (inactive). Moreover, the inhibition in test [7] was -4.27% (inactive); in test [8], 1.64% (inactive).
